How the values were obtained:
T47D [1] = assay: Antiproliferative activity against human T47D cells after 48 hrs by SRB assay; type: functional, cell-based
Summary of the method: (§1)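 Cells grown in RPMI-1640 with 5% heat-inactivated FCS, 1 mmol L-1 L-glutamine and 50 µg/mL gentamicin at 37 °C, 5% CO2. Seeded at 1000–2000 cells/well, 24 h later exposed 48 h to 5, 12, 25 and 50 µmol L-1. Fixed with 10% TCA 1 h at 4 °C, stained with 0.4% SRB, dye dissolved in Tris-HCl, OD 564 nm. IC50 from Boltzmann sigmoidal nonlinear regression.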

Aromatase = biological target: T1, Aromatase (Homo sapiens, UniProt P11511); assay: Inhibition of aromatase activity in human T47D cells after 24 hrs; type: cell-based; settings: for inhibition (INH): human, 24 h
T1 sequence (P11511 whole entry): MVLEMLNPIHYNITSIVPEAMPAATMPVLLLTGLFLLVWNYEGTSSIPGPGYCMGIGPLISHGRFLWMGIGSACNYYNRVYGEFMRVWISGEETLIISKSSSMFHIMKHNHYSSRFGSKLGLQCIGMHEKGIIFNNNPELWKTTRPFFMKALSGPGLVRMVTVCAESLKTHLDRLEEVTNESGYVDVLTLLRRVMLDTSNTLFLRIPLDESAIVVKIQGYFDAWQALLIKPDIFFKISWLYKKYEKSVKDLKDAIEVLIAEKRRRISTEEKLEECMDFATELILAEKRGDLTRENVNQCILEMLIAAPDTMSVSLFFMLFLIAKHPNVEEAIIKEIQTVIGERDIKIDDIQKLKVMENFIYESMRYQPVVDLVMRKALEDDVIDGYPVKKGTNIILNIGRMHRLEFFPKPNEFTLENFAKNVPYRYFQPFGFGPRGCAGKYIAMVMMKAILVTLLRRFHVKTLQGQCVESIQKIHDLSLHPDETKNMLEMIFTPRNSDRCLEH
Summary of the method: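 T47D cells in DMEM with 10% FBS, 10 µg/ml insulin and 1% penicillin-streptomycin. Plated at 1.2–1.8 × 10,000 cells/well. Treated 24 h with serial dilutions, then cellular aromatase activity measured and IC50 determined.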

T47D [2] = assay: Induction of apoptosis in human T47D cells assessed as increase in caspase-8 level by ELISA relative to control; type: functional
Summary of the method: (§2)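 Caspase-8 and caspase-9 in T47D cells quantified with separate human ELISA kits, reported as ng/mL against untreated control cells.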

T47D [3] = assay: Cell cycle arrest in human T47D cells assessed as accumulation at G1 phase at 8.1 uM by flow cytometry (reference value: 64.92%); type: functional
Summary of the method: (§3)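 Cell cycle distribution by flow cytometry in T47D cells, treated cells versus untreated control, at 8.1 µM; percentage of cells in G1, S and G2/M phases recorded.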

T47D [4] = assay: Cell cycle arrest in human T47D cells assessed as accumulation at S phase at 8.1 uM by flow cytometry (reference value: 17.14%); type: functional; summary of the method: as §3
T47D [5] = assay: Cell cycle arrest in human T47D cells by flow cytometry; type: functional, cell-based; summary of the method: as §3
T47D [6] = assay: Cell cycle arrest in human T47D cells assessed as accumulation at G2/M phase at 8.1 uM by flow cytometry (reference value: 15.81%); type: functional; summary of the method: as §3
T47D [7] = assay: Induction of apoptosis in human T47D cells assessed as decrease in Bcl-XL expression level at IC50 by qRT-PCR analysis relative to control; type: functional, cell-based
[8] = Cytotoxicity against human 184A1 cells after 48 hrs by SRB assay; type: cell-based; settings: 184A1, 48 h; summary of the method: as §1
T47D [9] = assay: Induction of apoptosis in human T47D cells assessed as increase in BAX expression level at IC50 by qRT-PCR analysis relative to control; type: functional
T47D [10] = assay: Induction of apoptosis in human T47D cells assessed as increase in Bax/Bcl2 ratio at IC50 by qRT-PCR analysis relative to control; type: functional
T47D [11] = assay: Induction of apoptosis in human T47D cells (reference value: 2.13%); type: functional
T47D [12] = assay: Induction of apoptosis in human T47D cells assessed as increase in caspase-9 level by ELISA relative to control; type: functional; summary of the method: as §2

SMILES | IC50 (T47D [1]) [µM] | inhibition (INH) (Aromatase) [%] | other results
Cc1noc(NS(=O)(=O)c2ccc(N/C=C\C(=O)c3ccc4c(c3)Nc3ccccc3S4)cc2)c1C | 79.5 |  | 
COc1cc(NS(=O)(=O)c2ccc(N/C=C\C(=O)c3ccc4c(c3)Nc3ccccc3S4)cc2)nc(OC)n1 | 58.1 | 44.94 | 
CN(C)/C=C\C(=O)c1ccc2c(c1)Nc1ccccc1S2 | 136 |  | 
Nc1ccc(S(=O)(=O)c2ccc(N/C=C\C(=O)c3ccc4c(c3)Nc3ccccc3S4)cc2)cc1 | 54.9 | 31.92 | 
COc1cnc(NS(=O)(=O)c2ccc(N/C=C\C(=O)c3ccc4c(c3)Nc3ccccc3S4)cc2)nc1 | 83.2 |  | 
O=C(/C=C\Nc1ccc(S(=O)(=O)Nc2ccc3cn[nH]c3c2)cc1)c1ccc2c(c1)Nc1ccccc1S2 | 91.1 |  | 
Cc1ccnc(NS(=O)(=O)c2ccc(N/C=C\C(=O)c3ccc4c(c3)Nc3ccccc3S4)cc2)n1 | 73.6 |  | 
NS(=O)(=O)c1ccc(N/C=C\C(=O)c2ccc3c(c2)Nc2ccccc2S3)cc1 | 67.6 | 28.9 | 
Cc1nnc(NS(=O)(=O)c2ccc(N/C=C\C(=O)c3ccc4c(c3)Nc3ccccc3S4)cc2)s1 | 71.4 |  | 
Cc1cc(NS(=O)(=O)c2ccc(N/C=C\C(=O)c3ccc4c(c3)Nc3ccccc3S4)cc2)on1 | 78.4 |  | 
COc1ncnc(NS(=O)(=O)c2ccc(N/C=C\C(=O)c3ccc4c(c3)Nc3ccccc3S4)cc2)c1OC | 82.2 |  | 
CC(=O)NS(=O)(=O)c1ccc(N/C=C\C(=O)c2ccc3c(c2)Nc2ccccc2S3)cc1 | 71.8 | 40.52 | 
Cc1cc(NS(=O)(=O)c2ccc(N/C=C\C(=O)c3ccc4c(c3)Nc3ccccc3S4)cc2)nc(C)n1 | 56.5 | 35.88 | 
O=C(/C=C\Nc1ccc(S(=O)(=O)Nc2ncccn2)cc1)c1ccc2c(c1)Nc1ccccc1S2 | 61.3 | 30.82 | 
O=C(/C=C\Nc1ccc(S(=O)(=O)Nc2ccnn2-c2ccccc2)cc1)c1ccc2c(c1)Nc1ccccc1S2 | 68.1 |  | 

These reach a lower IC50 (T47D [1]). Values come first.

IC50 (T47D [1]) [µM] | inhibition (INH) (Aromatase) [%] | SMILES | other results
50.7 | 43.62 | Cc1cc(C)nc(NS(=O)(=O)c2ccc(N/C=C\C(=O)c3ccc4c(c3)Nc3ccccc3S4)cc2)n1 | 
46.4 |  | O=C(/C=C\Nc1ccc(S(=O)(=O)c2ccc(N/C=C\C(=O)c3ccc4c(c3)Nc3ccccc3S4)cc2)cc1)c1ccc2c(c1)Nc1ccccc1S2 | 
23.7 | 72.22 | N=C(N)NS(=O)(=O)c1ccc(N/C=C\C(=O)c2ccc3c(c2)Nc2ccccc2S3)cc1 | IC50 (Aromatase): 9.67 µM
21.4 | 65.1 | O=C(/C=C\Nc1ccc(S(=O)(=O)Nc2cnc3ccccc3n2)cc1)c1ccc2c(c1)Nc1ccccc1S2 | IC50 (Aromatase): 8.9 µM
9.8 |  | COc1cccc2c1C(=O)c1c(O)c3c(c(O)c1C2=O)C[C@@](O)(C(=O)CO)C[C@@H]3O[C@H]1C[C@H](N)[C@H](O)[C@H](C)O1 [DOXORUBICIN] | 
8.8 | 68.86 | O=C(/C=C\Nc1ccc(S(=O)(=O)Nc2ccccn2)cc1)c1ccc2c(c1)Nc1ccccc1S2 | IC50 (Aromatase): 6.7 µM
8.1 | 68.32 | O=C(/C=C\Nc1ccc(S(=O)(=O)Nc2nccs2)cc1)c1ccc2c(c1)Nc1ccccc1S2 | fold change (FC) (T47D [2]): 34; IC50 (Aromatase): 5.67 µM; Activity (T47D [3]): 7.4%; Activity (T47D [4]): 13.1%; Activity (T47D [5]): Dose-dependent effect; Activity (T47D [6]): 56.3%; Activity (T47D [7]): Below limit of detection; IC50 [8]: 391 µM; fold change (FC) (T47D [9]): 55000; Ratio (T47D [10]): 1e+08; Activity (T47D [11]): 23.2%; fold change (FC) (T47D [12]): 8.9

Source: ChEMBL document CHEMBL4033644, “Aromatase inhibitors and apoptotic inducers: Design, synthesis, anticancer activity and molecular modeling studies of novel phenothiazine derivatives carrying sulfonamide moiety as hybrid molecules” (Eur J Med Chem, 2017)
